Only some compounds are listed: those with a hit (about 2.4% of all), similar ones and a draw of the others.
GSTO1 counter – GSTO1 inhibition, counter-screen for RBBP9 inhibitors. P78417. recombinant GSTO1, activity-based probe fluorescence polarization. inhibition, % at 5.96 µM. 1.1% of 300,000 active. AID 1974;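 active = inhibition above the campaign mean inhibition plus 3 SD, cut at about 35% in these data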;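 also: 0% = GSTO1-1 with DMSO and 100% = wells lacking GSTO1-1 enzyme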
Apaf1 inhib – inhibitors of human Apaf-1 apoptosome; O14727; reconstituted apoptosome caspase-3 activity, DEVD-Rh110 fluorescence; inhibition, % at 20 µM; 0.71% of 330,000 active; AID 489030; active = inhibition of at least 40% at 20 µM;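 also: plate controls were DMSO wells for no effect and DEVD-CHO caspase inhibitor wells for full effect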
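System – cell-free apoptosome with Apaf-1, procaspase-3 and caspase-9 · Buffer or medium – pH 7.5 Hepes buffer with CHAPS, BSA, DTT · Also added – cytochrome c with DEVD-Rh110 · Times – 30 min compound preincubation, 50 min activation, room temperature · Technique – Rh110 fluorescence intensity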
TDP2 absorb – blocks human TDP2 phosphodiesterase activity; inhibition, % at 12.8 µM; recombinant TDP2, T5PNP hydrolysis, p-nitrophenol absorbance 415 nm; 0.34% of 370,000 active;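 active = inhibition above the mean of all tested compounds plus 3 SD, set per campaign, cut at about 25% in these data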;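 also: 0% = DMSO with enzyme and 100% = buffer with substrate but no TDP2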
Target sequence (O95551 whole entry, looked up): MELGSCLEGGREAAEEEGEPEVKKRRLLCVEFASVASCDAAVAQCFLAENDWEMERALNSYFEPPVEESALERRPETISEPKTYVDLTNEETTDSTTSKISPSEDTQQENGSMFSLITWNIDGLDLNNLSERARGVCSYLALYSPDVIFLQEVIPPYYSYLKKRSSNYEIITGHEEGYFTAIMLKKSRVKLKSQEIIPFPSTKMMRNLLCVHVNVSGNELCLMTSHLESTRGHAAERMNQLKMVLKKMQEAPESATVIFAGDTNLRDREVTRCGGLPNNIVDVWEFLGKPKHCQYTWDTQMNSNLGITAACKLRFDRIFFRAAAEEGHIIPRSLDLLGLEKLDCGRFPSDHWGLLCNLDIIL
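Assay system: recombinant human TDP2 / Reagent: T5PNP substrate at 5 mM, a TopII-DNA adduct mimic / Measured by: epi absorbance from released p-nitrophenol / Evaluation: % inhibition relative to enzyme-containing and enzyme-free wells / Control set: enzyme-free and DMSO wells / Replicates: each compound tested once, singlicate / Schedule: enzyme reaction with compound for 2 h at 37 °C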
SIAE primary – human SIAE inhibition, primary screen | Q9HAT2 | 0.69% of 370,000 active | inhibition, % at 9.66 µM | SIAE FP-Rh probe binding, fluorescence polarization;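 active = inhibition above a cutoff: mean of compounds within the control limits plus 3 SD of those, cut at about 17% in these data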;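 also: 0% = plate median of compound wells and 100% = probe without SIAE protein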
TCR CD3 inh – human TCR-CD3 binding inhibition; TAMRA-labeled TCR probe fluorescence, biochemical; inhibition, % at 9.4 µM; 0.37% of 360,000 active; in the data active = inhibition above about 19%;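 also: recombinant mutant TCR 2C K166C tagged with TAMRA read by polarization; 0% = receptor in buffer alone and 100% = receptor with positive control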
PAD4 FP inh – inhibitors of human PAD4; inhibition, % at 6.36 µM; 0.41% of 330,000 active; Q9UM07; AID 485272; recombinant PAD4, RCA probe fluorescence polarization;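 active = percent inhibition above a cutoff equal to the mean of all tested compounds plus 3 SD, cut at about 15% in these data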;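 also: 0% = PAD4 with RCA probe and DMSO and 100% = probe without PAD4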
Apaf-1 inh conf – confirmation of Apaf-1 inhibitors; 25% of 1,800 active; reconstituted apoptosome, caspase-3 DEVD-Rh110 fluorescence; AID 504614; inhibition, % at 20 µM; shares compounds with Apaf1 inhib;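 active = mean inhibition of at least 40% at 20 µM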;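 also: plate controls were DMSO wells for no effect and DEVD-CHO caspase inhibitor control wells for full effect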
Rh110 interf inh – counter-screen for Apaf-1 inhibitors: fluorescence interference. shares compounds with Apaf1 inhib. Rh110 fluorescence interference, quenched caspase reaction. activation (fluorescence interference), % at 20 µM. 1,800 tested, under 10 active. AID 504615;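 active = signal rise of 40% or more at 20 µM, treated as a fluorescence artifact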
Starred values were filed as active, the others as inactive; ! = a repeat was not active.

Results for CCn1c(=O)c2cc(C(=O)N(C)c3cc(C)ccc3OC)sc2c2ccccc21 ?
GSTO1 counter: -11.3; Apaf1 inhib: 53.4*; TDP2 absorb: -10.9; SIAE primary: -10.8; TCR CD3 inh: -6.8; PAD4 FP inh: -1.2; Apaf-1 inh conf: 26.0; Rh110 interf inh: 7.0

How did C[C@@H](CSc1ccc(Br)cc1)CN1CC[C@H](NC(=O)OCc2ccccc2)CCC1=O do in these assays?
Apaf1 inhib: 40.2*; TDP2 absorb: -0.4; SIAE primary: -0.3; TCR CD3 inh: 12.6; PAD4 FP inh: -6.8; Apaf-1 inh conf: 16.3; Rh110 interf inh: 0.3

What do the screens show for `COc1cc2c(C#N)c(N3CCCC3)nc(N)c2c(N)n1`?
GSTO1 counter: 3.7; Apaf1 inhib: 83.8*; TDP2 absorb: 10.8; SIAE primary: -0.9; TCR CD3 inh: 5.2; PAD4 FP inh: -9.1; Apaf-1 inh conf: 49.4*!; Rh110 interf inh: 10.6

What do the screens show for `COc1ccc(CCn2c(N)c(C(=O)NCc3ccco3)c3nc4ccccc4nc32)cc1`?
GSTO1 counter: 4.3; Apaf1 inhib: 39.6; TDP2 absorb: 9.3; SIAE primary: -6.7; TCR CD3 inh: -1.1; PAD4 FP inh: -6.8

What do the screens show for `Cc1ccc(NC(=S)NCc2ccc3c(c2)OCO3)cc1C`?
GSTO1 counter: -3.5; Apaf1 inhib: 5.9; TDP2 absorb: -3.4; SIAE primary: 10.5; TCR CD3 inh: 5.2; PAD4 FP inh: -2.9

What do the screens show for `C=CC[C@@H](Cc1ccc(F)cc1)C(=O)OC[C@H]1CCCN1C(=O)[C@@H](CC=C)CC(=O)N[C@H](CO)Cc1ccccc1`?
Apaf1 inhib: 40.9*; TDP2 absorb: -1.6; SIAE primary: 9.9; TCR CD3 inh: 4.8; PAD4 FP inh: -6.3; Apaf-1 inh conf: 18.8; Rh110 interf inh: 7.5

Results for c1ccc(Nc2cccc(Nc3ccccc3)c2)cc1 ?
GSTO1 counter: 3.6; Apaf1 inhib: 10.1; TDP2 absorb: 1.2; SIAE primary: 12.9; TCR CD3 inh: -2.2; PAD4 FP inh: -7.3

What do the screens show for `CC1(C)OCC(C2CC(c3ccccc3)NS(=O)(=O)O2)O1` (stereo not drawn)?
GSTO1 counter: -1.6; Apaf1 inhib: 0.4; TDP2 absorb: -3.4; SIAE primary: 5.7; TCR CD3 inh: 3.9; PAD4 FP inh: -0.9

How did COc1ccc(NC(=O)N(C)C[C@H]2Oc3ccc(NC(=O)Nc4c(C)noc4C)cc3C(=O)N([C@H](C)CO)C[C@@H]2C)cc1 do in these assays?
Apaf1 inhib: -10.2; TDP2 absorb: 1.4; SIAE primary: 3.4; TCR CD3 inh: -1.9; PAD4 FP inh: -6.0

What do the screens show for `COc1ccccc1CN(CC(=O)NCc1ccc2c(c1)OCO2)C(=O)c1ccc2c(c1)OCCO2`?
GSTO1 counter: 2.8; Apaf1 inhib: 16.3; TDP2 absorb: -9.4; SIAE primary: 0.0; TCR CD3 inh: -1.8; PAD4 FP inh: 2.6

What do the screens show for `C#CCOC(=O)/C(=C/C=C/c1ccccc1)NC(=O)c1ccccc1`?
GSTO1 counter: -4.3; Apaf1 inhib: 1.9; TDP2 absorb: -5.2; SIAE primary: -0.5; TCR CD3 inh: -11.7; PAD4 FP inh: -0.8

Results for Cc1cc(O)c(C(C)C)cc1N=Cc1cc([N+](=O)[O-])ccc1O ?
GSTO1 counter: 26.6; Apaf1 inhib: 44.5*; TDP2 absorb: -2.0; SIAE primary: 9.0; TCR CD3 inh: -7.8; PAD4 FP inh: 3.6; Apaf-1 inh conf: 7.4; Rh110 interf inh: 0.9

What do the screens show for `CC(NC(=O)C(=S)N1CCN(C)CC1)c1ccccc1` (stereo not drawn)?
GSTO1 counter: -0.8; Apaf1 inhib: 4.5; TDP2 absorb: 3.7; SIAE primary: -1.0; TCR CD3 inh: 1.1; PAD4 FP inh: -8.6

How did COc1ccc(N=Cc2c(O)ccc3ccccc23)cc1 do in these assays?
GSTO1 counter: 25.8; Apaf1 inhib: 24.5; TDP2 absorb: -14.8; SIAE primary: 6.9; TCR CD3 inh: -0.8; PAD4 FP inh: -9.3

Results for COc1cc(O)c(C(C)=O)cc1OC ?
GSTO1 counter: 4.6; Apaf1 inhib: -5.4; TDP2 absorb: -8.1; SIAE primary: 2.8; TCR CD3 inh: -3.0; PAD4 FP inh: 2.1

Compound activity deposited in PubChem BioAssay by several laboratories.
